High-throughput results: PubChem BioAssay, Sanford-Burnham Center for Chemical Genomics
LMPTP inh: blocks human LMPTP phosphatase; P24666; recombinant LMPTP-A, OMFP fluorogenic substrate, fluorescence intensity; inhibition, % at 20 µM; 360,000 tested, 0.22% active; AID 651560;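 active = compounds that cut the enzyme signal by at least half of the control window in the single-dose screen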
Target sequence (P24666 whole entry, looked up): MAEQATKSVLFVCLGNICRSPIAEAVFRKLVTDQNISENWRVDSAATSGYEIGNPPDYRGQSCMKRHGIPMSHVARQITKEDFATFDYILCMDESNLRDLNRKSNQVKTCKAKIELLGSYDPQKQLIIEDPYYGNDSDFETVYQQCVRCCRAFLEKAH
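Test system: LMPTP-A, protein tyrosine phosphatase of low molecular weight; Input: 0.625 nM enzyme; Incubation: 50 min dark incubation at room temperature; Signal: endpoint fluorescence intensity from OMFP dephosphorylation; Read-out basis: % inhibition versus control wells.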
NadD inh: inhibitors of Staphylococcus aureus NadD | purified NadD enzyme, colorimetric absorbance read-out | inhibition, % at 20 µM | 360,000 tested, 0.78% active | AID 602399; in the data active = inhibition above about 26%
SUMO1-SIM PPI: modulators of human SUMO1-mediated protein-protein interactions | P63165 | SUMO1 binding to a labelled peptide, TR-FRET, 1 h | inhibition, % at 20 µM | 360,000 tested, 0.33% active; in the data active = inhibition above about 37%
Target sequence (P63165 whole entry, looked up): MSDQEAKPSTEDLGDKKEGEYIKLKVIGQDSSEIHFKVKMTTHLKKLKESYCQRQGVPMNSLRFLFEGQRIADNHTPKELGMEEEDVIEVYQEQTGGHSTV
STEP inh: inhibitors of human striatal-enriched phosphatase STEP. P54829. recombinant STEP, OMFP fluorogenic substrate, fluorescence. inhibition, % at 20 µM. 360,000 tested, 0.25% active. AID 588621;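 active = inhibition at 20 µM, scaled per plate between control wells, above about 37%, limit read from the data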
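Material: STEP (striatal-enriched tyrosine phosphatase) enzyme, cell-free; Compound dosing: 20 µM single dose in 1% DMSO; Technique: fluorescence read at 480 nm ex / 540 nm em; Times: reaction 20 min, ambient temperature; Medium: 50 mM Bis-Tris pH 6.0 with 2.5 mM DTT and 0.005% Tween 20; Also added: OMFP at 25 µM.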
DNMT1 block: DNMT1 (human) enzyme inhibition. DNMT1 molecular beacon, Hinp1I cleavage, fluorescence. 360,000 tested, 0.83% active. inhibition (reported as % activation of signal), % at 10 µM; in the data active = inhibition above about 50%
Scp-1 inhibitor: inhibitors of human Scp-1 phosphatase | Q9GZU7 | Recombinant Scp1, phosphopeptide, malachite green phosphate absorbance | inhibition, % at 20 µM | 340,000 tested, 0.88% active;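 active = inhibition above about 50% at 20 µM, limit read from the data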
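Test system: SCP-1 phosphatase catalytic domain, residues 76-261 | Compound dosing: One concentration, 20 µM, with 1.0% DMSO | Schedule: 45 min room-temperature reaction, 5 min colour, 30 min stabiliser | Detection: Absorbance at 630 nm | Read-out basis: % inhibition of SCP-1 phosphate liberation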
Numbers stand for hits; 0 = inactive; - = no result given. Hits are enriched below; roughly 2.4% of the tested compounds scored in any of these assays.

SMILES	LMPTP inh	NadD inh	SUMO1-SIM PPI	STEP inh	DNMT1 block	Scp-1 inhibitor
O=c1cc(CSc2nc(NCc3ccccc3)c3ccccc3n2)nc2ccc(Cl)cn12	53	0	0	0	0	0
N#Cc1c(Sc2ncc(C(F)(F)F)cc2Cl)nsc1C/C=N\OCc1ccccc1Br	0	46	0	0	0	0
Cc1cccc(-c2nc(NCCCN3CCOCC3)c3ccccc3n2)c1	67	0	0	0	0	0
CCc1nc(N)nc(N)c1-c1ccc(Cl)cc1	56	0	0	0	0	0
CN(CC(=O)Nc1ccc(F)cc1)C(=O)c1cc(-c2cccs2)nn1-c1ccccc1	0	0	0	0	0	0
Cc1ccc(C2=NNC(=O)C(c3c[nH]c4ccccc34)C2)cc1 (stereo not given)	0	0	55	0	0	0
O=C(NC(C(=O)N/N=C/c1cc([N+](=O)[O-])ccc1O)c1n[nH]c(=O)c2ccccc12)c1ccccc1 (stereo not given)	0	0	0	0	0	0
CNc1nc(NC)c2cn[nH]c2n1	63	0	0	0	0	0
CCNC(=S)Nn1cnc2ccccc21	0	0	0	0	0	0
COc1cc(NC(=O)CCN2CCN(C/C=C/c3ccccc3)CC2)cc(OC)c1	0	0	0	0	0	0
O=C(Nc1ccccc1F)NC1CCCCCCC1	0	0	0	0	0	0
O=C(NNC(=O)c1cc(-c2ccccc2)nc2ccccc12)Nc1cccc(Cl)c1	0	0	0	0	0	0
COc1ccc(Cl)cc1/C=N/NC(=O)c1c(-c2ccccc2)noc1C	0	0	53	0	0	0
O=Nc1c2cc(-c3ccccc3)[nH]nc-2c2ccccc12	0	0	0	0	0	62
c1ccc(-c2nc(NCCCN3CCOCC3)c3ccccc3n2)cc1	51	0	0	0	0	0
N#Cc1ccc(Oc2ccc(S(=O)(=O)N3CCOCC3)cn2)cc1	0	0	0	0	0	0
CCN1CCN(c2ccc(Nc3ccnc4ccccc34)cc2)CC1	67	0	0	0	0	0
Cc1ccc2oc(Nc3nc(-c4ccccc4)cc(=O)[nH]3)nc2c1	-	-	-	-	-	96
c1ccc(Cn2nnc3c(NCc4ccc5c(c4)OCO5)nc(C4CC4)nc32)cc1	0	0	0	0	0	0
Cc1cc(N)n(-c2ccccn2)n1	0	0	0	0	0	0
COc1cccc(OC)c1C(=O)Nc1cc2c(cc1N1CCOCC1)n(C)c(=O)n2C	0	0	0	0	0	0
C/C(=N/NC(N)=S)c1ccc(Br)s1	0	0	0	0	0	0
COc1ccc(-n2nc3c(N4CCC(C(=O)NCc5ccco5)CC4)nnc(C)c3c2C)cc1	53	0	0	0	0	0
Cc1ccc(NC(=S)NN(C)c2nc(C)cnc2C)cc1	0	0	40	0	0	0
COc1ccc2noc3c2c1C(=O)c1ccccc1-3	0	0	0	0	187	0
SMILES	LMPTP inh	NadD inh	SUMO1-SIM PPI	STEP inh	DNMT1 block	Scp-1 inhibitor
CN(C)c1ccc(C#Cc2ccc3cc(CCO)oc(=O)c3c2)cc1	68	0	0	97	0	0
CCN(CC)c1ccc(NC(=O)CSc2ccsc2[N+](=O)[O-])c(C)c1	0	0	0	0	53	0
O=C(COc1ccc(Cl)cc1Cl)NN1C(=O)/C(=C\c2ccc(Cl)cc2)SC1=S	0	33	0	0	0	0
CCOC(=O)c1c(NC(=O)CSc2nnnn2C)sc(C)c1C	0	0	0	0	0	0
CCN(CC)S(=O)(=O)c1ccc(N2CCN(CCOc3ccc(OC)cc3)CC2)nc1	0	0	0	0	0	0
O=C(O)c1cc(-c2ccc(/C=N/Nc3ccc(Cl)cc3)o2)ccc1Cl	0	0	0	0	0	0
Cc1ccc(C(=O)c2c(C)oc3c2C(=O)C(=O)c2ccccc2-3)cc1	0	0	0	0	52	0
O=C(N/N=C/C(Br)=C/c1ccccc1)c1n[nH]c2c1CCC2	0	0	0	0	57	0
